hERG protect – shields human hERG channel from block by proarrhythmic agents; Q12809; CHO-hERG, FluxOR thallium flux, dofetilide IC70 present; activation (rescue from dofetilide block), less the hit threshold, % at 10 µM; hit rate 0.51% among 310,000;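 active means activation above the mean of controls blocked by dofetilide plus 5 SD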;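 further: thallium influx through hERG after potassium depolarization seen as dye fluorescence rise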
Target sequence (Q12809 whole entry, looked up): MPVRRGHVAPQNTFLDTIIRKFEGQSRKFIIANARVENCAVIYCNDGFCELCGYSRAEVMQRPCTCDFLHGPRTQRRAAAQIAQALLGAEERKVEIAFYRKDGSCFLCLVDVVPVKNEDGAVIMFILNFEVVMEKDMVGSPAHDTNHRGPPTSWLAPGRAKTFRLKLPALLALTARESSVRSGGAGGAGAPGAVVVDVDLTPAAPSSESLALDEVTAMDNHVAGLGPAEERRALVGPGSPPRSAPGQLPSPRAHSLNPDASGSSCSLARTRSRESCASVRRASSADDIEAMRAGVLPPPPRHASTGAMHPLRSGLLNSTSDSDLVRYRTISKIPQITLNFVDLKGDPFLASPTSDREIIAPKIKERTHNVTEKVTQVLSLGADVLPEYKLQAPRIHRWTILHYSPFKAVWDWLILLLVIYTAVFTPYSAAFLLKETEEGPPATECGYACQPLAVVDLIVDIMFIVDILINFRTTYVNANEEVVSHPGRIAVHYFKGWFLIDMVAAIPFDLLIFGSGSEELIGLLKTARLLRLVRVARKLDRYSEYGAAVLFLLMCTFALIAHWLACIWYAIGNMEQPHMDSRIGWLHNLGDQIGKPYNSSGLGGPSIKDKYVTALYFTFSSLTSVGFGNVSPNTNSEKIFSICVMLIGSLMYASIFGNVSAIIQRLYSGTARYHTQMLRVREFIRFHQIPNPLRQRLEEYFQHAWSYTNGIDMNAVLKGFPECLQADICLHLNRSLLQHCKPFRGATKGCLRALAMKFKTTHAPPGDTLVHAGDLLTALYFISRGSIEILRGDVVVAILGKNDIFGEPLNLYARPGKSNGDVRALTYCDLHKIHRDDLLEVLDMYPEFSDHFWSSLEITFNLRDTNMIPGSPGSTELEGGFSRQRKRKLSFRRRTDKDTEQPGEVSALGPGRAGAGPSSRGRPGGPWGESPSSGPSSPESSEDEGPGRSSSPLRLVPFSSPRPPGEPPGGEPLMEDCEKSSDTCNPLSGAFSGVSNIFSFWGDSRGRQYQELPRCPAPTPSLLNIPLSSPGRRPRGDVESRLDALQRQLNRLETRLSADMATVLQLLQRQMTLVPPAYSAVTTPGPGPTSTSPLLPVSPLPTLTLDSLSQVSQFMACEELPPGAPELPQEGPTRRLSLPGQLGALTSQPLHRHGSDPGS
KCNK9 inh – human KCNK9 channel inhibition; Q9NPC2; HEK293 KCNK9, FluxOR thallium flux fluorescence; stronger effect = lower value; B-score at 10 µM; hit rate 1.2% among 310,000;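 active means ratio B-score over 3 SD below the library mean, with starting fluorescence within 5 SD of its mean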;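 further: negative B-score means less thallium flux so channel inhibition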
KCNQ1 inh – human KCNQ1 channel inhibition; hit rate 1.3% among 310,000; CHO-K1 KCNQ1, FluxOR thallium flux fluorescence; stronger effect = higher value; B-score at 10 µM; P51787;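 active means compounds whose thallium flux B-score, printed positive for inhibition, exceeds three library SD while starting fluorescence stays within three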;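 further: channel opened by potassium depolarization with thallium stimulus after 20 min compound exposure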
KCNQ1 pot – human KCNQ1 channel potentiation or activation. CHO-K1 KCNQ1, thallium flux FluxOR fluorescence; stronger effect = higher value. AID 2648. hit rate 0.35% among 310,000. B-score at 10 µM;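 active means fluorescence ratio B-score, a plate-corrected score, at least three library SD, with initial intensity B-score within 5 SD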
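Test system: CHO-K1 cells stably expressing KCNQ1 / Medium: assay buffer / Also added: depolarizing K+/Tl+ stimulus, K2SO4 and Tl2SO4 each 12.5 mM in 5x stock / Incubation: 90 min dye loading and 20 min compound exposure, both at room temperature / Signal: thallium influx via FluxOR fluorescence, kinetic imaging / Evaluation: B score of baseline-normalized fluorescence ratio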
Kir21 block – inhibitors of mouse Kir2.1 inward-rectifier potassium channel. HEK293-Kir2.1, FluxOR thallium flux fluorescence; stronger effect = lower value. B-score at 10 µM. hit rate 0.85% among 310,000. AID 1672;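 active means fluorescence ratio B-score at or below minus 3 SD of library scores, with starting-brightness B-score within 2 SD, cut at about -4.2 in these data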;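 further: channel flux triggered by added potassium and thallium sulfate stimulus; B-score of peak minus minimum fluorescence over baseline after thallium stimulus; more negative B-score means stronger Kir2.1 block with less thallium influx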
KCNK3 inh – human KCNK3 channel inhibition, primary screen; O14649; CHO-KCNK3 thallium flux, FluxOR fluorescence; stronger effect = lower value; B-score at 10 µM; hit rate 0.84% among 340,000; AID 602410;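 active means B-score under library mean minus 4 SD, starting fluorescence ratio at most library mean plus 5 SD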;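 further: more negative B-score means stronger inhibition of thallium flux through KCNK3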
KCNK9 inh conf – human KCNK9 inhibitor confirmation. shares compounds with KCNK9 inh. HEK293 KCNK9 cells, FluxOR thallium flux fluorescence. inhibition, % at 10 µM. hit rate 43% among 4,900. AID 492992;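 active means thallium signal inhibited by more than 5 SD of the compound-free buffer control wells, on both duplicate plates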;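 further: 0% = assay buffer control wells without compound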
Kir2-1 spec – selectivity of KCNK9 modulators against mouse Kir2.1; shares compounds with KCNK9 inh; Kir2.1 cells, FluxOR thallium flux fluorescence; inhibition, % at 10 µM; hit rate 4% among 4,900; AID 492993;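 active means thallium signal drop more than 5 SD beyond the mean of the no-compound control wells, seen in both duplicate plates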;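 further: signal is fluorescence rise after thallium addition divided by baseline fluorescence; plate controls were assay buffer only for no effect and full block by chlorpromazine control for full effect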
KCNK9 uninduced – second check of KCNK9 modulator effects in non-induced HEK293 cells. shares compounds with KCNK9 inh. FluxOR thallium flux. inhibition, % at 10 µM. hit rate 40% among 4,900. AID 492997;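 active means thallium signal drop beyond 5 SD of the untreated control mean, on both duplicate plates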;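 further: plate controls were buffer only IC0 wells for no effect and SID17386958 at its maximal inhibitory level for full effect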
* = called active by the depositor; i = inactive; · = no result shown. The list is not random: actives were taken first. Their share in the collection is about 3.7%.

SMILES	hERG protect	KCNK9 inh	KCNQ1 inh	KCNQ1 pot	Kir21 block	KCNK3 inh	KCNK9 inh conf	Kir2-1 spec	KCNK9 uninduced
Cc1sc2nc(CSc3ccccc3)nc(N3CCOCC3)c2c1C	-12	i	i	i	-2.3	i	i	i	32%*
CC(=O)c1cnn(-c2nc3c(C)cccc3s2)c1C	-8	i	i	i	2.6	i	i	i	i
Oc1ccc(Br)cc1-c1nc2cnccn2c1NC1CCCCC1	-14	-9.4*	i	i	-0.49	i	i	i	30%*
Cc1cc(/C=N/NC(=O)c2c(Br)cnn2C)c(C)n1-c1cccc(Br)c1	-5	-12*	i	i	-1.5	i	54%*	i	29%*
N#Cc1nc(-c2ccc(F)cc2)oc1N1CCC(C(N)=O)CC1	-5	i	i	i	-0.38	i	·	·	·
Cc1cc(O)cc(=O)n1Cc1ccccc1	0	i	i	i	0.06	i	·	·	·
O=C(COc1ccc([N+](=O)[O-])cc1)Nc1ccccc1C(=O)NC1CC1	-3	i	i	i	0.06	i	·	·	·
CC(=O)c1cccc(NC(=S)Nc2ccn(Cc3cccc4ccccc34)n2)c1	-4	i	i	i	0.25	i	i	i	i
O=C(NNC(=O)c1cccnc1Cl)c1ccc(F)cc1	-8	i	i	i	2.7	i	·	·	·
C/C(=N\NC(=O)c1ccccc1O)C1C(=O)c2ccccc2C1=O	-31	i	11*	i	0.93	i	i	i	24%*
CCOC(=O)C1=CNS(=O)(=O)NC1c1ccc2ccccc2c1 (configuration not stated)	·	·	·	·	·	i	·	·	·
COC(=O)c1ccccc1NC(=O)c1ccc(F)cc1	-5	i	i	i	-0.13	i	·	·	·
COc1cccc(OCCCOc2ccc([N+](=O)[O-])cc2Cl)c1	-6	i	i	i	-1.1	i	·	·	·
COc1ccccc1N1CCN(C(=O)COc2ccc(Cl)cc2Br)CC1	-7	i	i	i	0.02	i	·	·	·
O=C(/C(=N\O)n1cncn1)c1ccc(Cl)cc1Cl	-13	i	i	i	-0.37	i	·	·	·
COc1ccc(Cl)cc1S(=O)(=O)N1CCC(C(=O)N2CCOCC2)CC1	-7	i	i	i	0.23	i	·	·	·
C=CCNC(=O)c1n[nH]c2c1CC(C(C)(C)CC)CC2 (configuration not stated)	·	·	·	·	·	i	·	·	·
Cc1ccc(-n2ncc3c2CC(C)(C)CC3NC(=O)CCc2c(C)noc2C)cc1 (configuration not stated)	-4	i	i	i	-1.8	i	·	·	·
N#Cc1ccccc1-c1ccccc1C(=O)N1CCCCC1	-2	-19*	i	i	0.5	i	i	i	i
Cc1ccc(C(=O)O/N=C/c2c(Cl)n(C)c3ccccc23)cc1	-1	i	i	i	-0.91	i	·	·	·
O=S(=O)(NC1CCCCC1Nc1ccc(Cl)cc1)c1ccccc1 (configuration not stated)	-10	i	i	i	0.18	i	·	·	·
O=C(Nc1ccc(F)cc1)Nc1ccccc1NS(=O)(=O)c1cccs1	-11	i	i	i	-0.1	i	·	·	·
O=C(c1ccc(F)cc1)N1CCCC(c2ccccc2)C1 (configuration not stated)	-11	-8.8*	i	i	-0.01	i	36%*	i	i
O=C(CSC1=NCCN1)Nc1cccc(C(F)(F)F)c1	-18	-9.9*	i	i	-0.41	i	32%*	i	24%*
Cc1cc(C)c(-c2csc(NC(=O)C3=COCCO3)n2)c(C)c1	-6	i	i	i	0.02	i	i	i	i
SMILES	hERG protect	KCNK9 inh	KCNQ1 inh	KCNQ1 pot	Kir21 block	KCNK3 inh	KCNK9 inh conf	Kir2-1 spec	KCNK9 uninduced
CCOC(=O)c1cnc2ccc(OC)cc2c1NCc1ccccc1	-20	i	i	i	0.16	i	i	i	i
COc1ccc(Oc2ccc(N/C=C/C(=O)C(C)(C)C)cc2)cc1	-8	i	i	i	-0.11	i	i	i	i
O=S(=O)(c1cccc2cccnc12)N1CCOCC1	-5	i	i	i	0.53	i	·	·	·
COc1ccc2c(c1)C(SCC(=O)NCCc1ccccc1)CC(C)(C)O2 (configuration not stated)	-9	i	i	i	-3.4	i	i	i	i
CC(C)(C)c1ccc(OCCOc2ccc(C(C)(C)C)cc2NC=O)c(NC=O)c1	-9	-8.2*	i	i	0.1	i	34%*	i	i
Cc1ccc(C(C)C)c(OC(=O)/C=C/c2ccccc2)c1	-19	i	i	i	-1.3	i	i	i	i
CCOC(=O)COc1nc(-c2ccccc2)cc(-c2ccco2)c1C#N	-5	-8.2*	i	i	0.63	i	49%*	i	34%*
COc1ccc2nc(N(Cc3ccccc3)C(=O)CCNC(C)=O)sc2c1	-10	i	i	i	-0.27	i	·	·	·
O=C(c1ccccc1)c1ccc(OCCCCN2CCCCC2)cc1	0	i	i	i	-0.36	i	·	·	·
O=C1c2cc(O)c(O)cc2OC(c2ccc(O)c(O)c2)C1O (configuration not stated)	·	·	·	·	·	i	·	·	·
Cc1cc(C(=O)CN2c3cccc4cccc(c34)S2(=O)=O)c(C)n1C	·	·	·	·	·	i	·	·	·
Cc1cc(C)cc(NC(=O)CN2CCCN(S(=O)(=O)c3ccc(Br)s3)CC2)c1	-19	-16*	i	i	-0.69	-10*	70%*	i	46%*
CN(C)CCCN(C(=O)c1ccc(C(=O)c2ccccc2)cc1)c1nc2c(F)cccc2s1	-16	i	i	i	-2.5	i	i	i	i
O=C1CCc2cc(S(=O)(=O)NCCC(=O)NC3CCCCC3)ccc2N1	-6	i	i	i	1.7	i	·	·	·
